# Experimental data taken from ChEMBL document CHEMBL4308845, “Allosteric Activation of Striatal-Enriched Protein Tyrosine Phosphatase (STEP, PTPN5) by a Fragment-like Molecule” (J Med Chem, 2019).
# Activity calls are given as the source filed them. No cut-off for these calls is given here.
# T1: Tyrosine-protein phosphatase non-receptor type 5 (Homo sapiens) (UniProt P54829)
# T1 sequence (whole entry): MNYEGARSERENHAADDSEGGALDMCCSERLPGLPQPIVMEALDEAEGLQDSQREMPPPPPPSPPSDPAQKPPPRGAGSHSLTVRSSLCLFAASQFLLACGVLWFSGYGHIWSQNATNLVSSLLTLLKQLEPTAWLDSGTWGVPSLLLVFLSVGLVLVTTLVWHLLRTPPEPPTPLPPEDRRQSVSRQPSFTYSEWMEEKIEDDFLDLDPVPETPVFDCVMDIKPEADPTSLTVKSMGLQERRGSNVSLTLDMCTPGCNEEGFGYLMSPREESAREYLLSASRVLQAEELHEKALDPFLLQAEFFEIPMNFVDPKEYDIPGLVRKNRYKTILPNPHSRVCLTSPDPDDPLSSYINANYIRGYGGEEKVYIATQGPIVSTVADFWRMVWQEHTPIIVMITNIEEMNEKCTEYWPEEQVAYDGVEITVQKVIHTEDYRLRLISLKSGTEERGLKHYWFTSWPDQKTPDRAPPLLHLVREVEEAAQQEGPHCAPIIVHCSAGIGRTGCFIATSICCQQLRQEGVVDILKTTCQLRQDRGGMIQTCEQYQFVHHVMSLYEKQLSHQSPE
# B1: Tyrosine-protein phosphatase non-receptor type 5 (Homo sapiens), P54829 (protein)
# chain: T1 sequence (whole entry)
# Legend:
# [1] = molecular target: T1, Tyrosine-protein phosphatase non-receptor type 5 (Homo sapiens); test: Binding affinity to human 15N-labeled STEP PTP domain (281 to 563 residues) expressed in Escherichia coli OD2 assessed as induction of chemical perturbation at 500 uM by 1H,15N TROSY NMR spectral analysis
# Procedure, shortened: (§1)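 40 μM 15N-labelled STEP PTP domain in 20 mM Tris-d11, 100 mM NaCl, 1 mM TCEP, pH 7.4, 8% D2O, 1% DMSO-d6, 298 K. TROSY spectra used 192 transients and 64 indirect points. Binders were called by manual comparison with the protein-only reference spectrum.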
# Homo sapiens [2] = species on record: Homo sapiens; test: Binding affinity to human STEP46 (197 to 565 residues) expressed in Escherichia coli BL21(DE3) at 250 uM by STD-NMR method
# Procedure, shortened: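 Saturation was 3 s Gaussian pulse train, on-resonance −0.2 ppm, off-resonance 60 ppm. A 30 ms spin-lock suppressed protein signal, and the difference spectrum was taken.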
# Homo sapiens [3] = species on record: Homo sapiens; test: Binding affinity to human STEP46 (197 to 565 residues) expressed in Escherichia coli BL21(DE3) at 500 uM by SYPRO Orange dye based DSF
# Procedure, shortened: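 Final mix was 5 μM STEP46, 25× SYPRO Orange, 500 μM fragment, 1% DMSO in 20 mM HEPES pH 7.5, 50 mM NaCl, 1 mM TCEP, in duplicate. Samples were heated 25→95 °C at 1 °C/min, read every 0.5 °C. Tm was taken from the first-derivative minimum. ΔTm ≥0.5 °C versus DMSO counted as a hit.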
# Homo sapiens [4] = species on record: Homo sapiens; test: Binding affinity to human STEP46 (197 to 565 residues) expressed in Escherichia coli BL21(DE3) by MST method
# [5] = molecular target: Tyrosine-protein phosphatase non-receptor type 5 (Homo sapiens) (UniProt P54829); test: Binding affinity to human 15N-labeled STEP PTP domain (281 to 563 residues) expressed in Escherichia coli OD2 assessed as induction of chemical perturbation at 2 mM by 1H,15N TROSY NMR spectral analysis; procedure, shortened: as §1
# [6] = compound: N=C(N)Nc1cc(C2CCNCC2)cc(C(F)(F)F)c1; test: Activation of human STEP PTP domain (281 to 563 residues) expressed in Escherichia coli BL21(DE3) assessed as Km for substrate at 500 uM using pFyn peptide substrate after 60 mins by RapidFire MS/MS assay (reference value: 60.8 +/- 7.9 uM)
# [7] = compound: N=C(N)Nc1cc(C2CCNCC2)cc(C(F)(F)F)c1; test: Activation of human STEP PTP domain (281 to 563 residues) expressed in Escherichia coli BL21(DE3) assessed as Kcat at 500 uM using pFyn peptide substrate after 60 mins by RapidFire MS/MS assay (reference value: 0.024 +/- 0.002 /s)
molecule,measurement,setting,value
CC(N)Cc1cccc(C(F)(F)F)c1 (stereo not given),Activity,[1],inactive
CC(N)Cc1cc(O)cc(C(F)(F)F)c1 (stereo not given),Activity,[1],> 5 mM
same,Activity,Homo sapiens [2],Active
same,Activity,Homo sapiens [3],Active
same,Activity,Homo sapiens [4],Active
N=C(N)Nc1cccc(C(F)(F)F)c1,Activity,[1],Active
SODIUM ORTHOVANAD,Activity,[5],Active
CC(N)Cc1cc(N)cc(C(F)(F)F)c1 (stereo not given),Activity,[1],inactive
B1,Km,[6],65.4 µM
same,kcat,[7],0.042 s⁻¹
